Rows were chosen to be rich in hits. Some 2.9% of all compounds tested hit in one or more screens of this group.
mABHD4 FP: inhibits mouse alpha/beta hydrolase domain 4; purified mABHD4, FP-Rh probe fluorescence polarization; inhibition, % at 8.92 µM; 370,000 compounds, 0.54% hits;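 active = inhibition exceeding the mean over every tested compound plus 3 SD, cut at about 30% in these data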;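 also: 0% = plate median of compound wells and 100% = S159A mutant with DMSO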
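Doses – 8.92 µM, single dose · Material – wild-type mouse ABHD4 protein · Replication – single well per compound (singlicate) · Measure – percent inhibition of probe binding, normalized to plate controls · Schedule – 45 min compound pre-incubation plus 60 min probe step, 25 °C · Detection – fluorescence polarization with parallel and perpendicular emission, 525/598 nm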
TCR CD3 inh: inhibitors of human TCR-CD3 interaction; AID 651800; 360,000 compounds, 0.37% hits; inhibition, % at 9.4 µM; TAMRA-labeled TCR probe fluorescence, biochemical; in the data active = inhibition above about 19%;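 also: recombinant mutant TCR 2C K166C tagged with TAMRA read by polarization; 0% = receptor in buffer alone and 100% = receptor with positive control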
ATG4B inhibitor: ATG4B (human) cysteine protease inhibition | Q9Y4P1 | ATG4B cleavage of LC3-PLA2, NBD-HPC fluorescence, 1 h | inhibition, % at 8.33 µM | 340,000 compounds, 0.51% hits | AID 504462; in the data active = inhibition above about 40%
HTRA1 inhibitor: HTRA1 (human) protease inhibition; inhibition, % at 5.96 µM; Q92743; 340,000 compounds, 0.5% hits; AID 504803; recombinant HTRA1, FP-rhodamine activity-based probe, fluorescence polarization; in the data active = inhibition above about 36%;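 also: 0% = enzyme with DMSO and 100% = wells lacking enzyme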
SIAE primary: blocks human sialic acid acetylesterase; 370,000 compounds, 0.69% hits; Q9HAT2; AID 1053197; inhibition, % at 9.66 µM; SIAE FP-Rh probe binding, fluorescence polarization;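 active = inhibition above a cutoff: mean of compounds within the control limits plus 3 SD of those, cut at about 17% in these data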;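 also: 0% = plate median of compound wells and 100% = probe without SIAE protein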
Target sequence (Q9HAT2 whole entry, looked up): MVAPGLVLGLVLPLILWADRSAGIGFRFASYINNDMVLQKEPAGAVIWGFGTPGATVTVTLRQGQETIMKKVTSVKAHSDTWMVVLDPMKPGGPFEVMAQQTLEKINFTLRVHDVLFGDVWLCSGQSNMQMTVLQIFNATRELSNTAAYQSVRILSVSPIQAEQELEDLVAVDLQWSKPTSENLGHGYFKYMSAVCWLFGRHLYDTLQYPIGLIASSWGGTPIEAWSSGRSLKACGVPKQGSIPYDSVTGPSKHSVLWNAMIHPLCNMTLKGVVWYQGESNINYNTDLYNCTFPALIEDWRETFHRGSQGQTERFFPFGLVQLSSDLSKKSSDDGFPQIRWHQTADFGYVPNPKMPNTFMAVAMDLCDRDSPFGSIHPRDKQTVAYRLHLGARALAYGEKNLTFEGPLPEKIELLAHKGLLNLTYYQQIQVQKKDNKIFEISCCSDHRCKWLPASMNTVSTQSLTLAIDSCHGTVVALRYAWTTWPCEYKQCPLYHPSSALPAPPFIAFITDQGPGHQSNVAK
PRMT1 FP inh: PRMT1 (human) inhibition, primary screen; 370,000 compounds, 1.3% hits; inhibition, % at 2.79 µM; Q99873; recombinant PRMT1, activity-based probe fluorescence polarization; AID 652257;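 active = inhibition above about 21% made by adding two undisclosed values, limit read from the data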
ATG4B conf: ATG4B (human) inhibition, single-dose confirmed; shares compounds with ATG4B inhibitor; ATG4B protease fluorescent substrate cleavage assay; inhibition, % at 8.33 µM; 320 compounds, 92% hits; in the data active = inhibition above about 39%
PLA2 ctr: counter-screen for ATG4B inhibitors: human phospholipase A2 | shares compounds with ATG4B inhibitor | purified PLA2, NBD-C6-HPC fluorescence, 45 min | inhibition, % at 8.33 µM | 1,600 compounds, 66% hits; in the data active = inhibition above about 50%
Target sequence (P04054 whole entry, looked up): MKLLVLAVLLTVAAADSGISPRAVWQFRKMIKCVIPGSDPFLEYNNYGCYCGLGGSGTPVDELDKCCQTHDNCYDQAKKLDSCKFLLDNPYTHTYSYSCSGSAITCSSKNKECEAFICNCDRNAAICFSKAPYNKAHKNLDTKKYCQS
Numbers without * were called inactive; x = no result shown.

SMILES | mABHD4 FP | TCR CD3 inh | ATG4B inhibitor | HTRA1 inhibitor | SIAE primary | PRMT1 FP inh | PLA2 ctr | others
O=C(COC(=O)c1ccccc1Nc1ccccc1)c1ccccc1 | -9.7 | 1.1 | 53.3* | -17.8 | 0.0 | -1.6 | 52.3*
O=[N+]([O-])c1cc2oc3c(c2c(C=NCc2ccncc2)c1O)CCCC3 | x | x | 24.4 | 49.6* | x | x | x
Cc1ccc2nc(-c3ccncc3)c(Nc3ccccc3)n2c1 | 2.5 | -0.6 | 3.2 | -5.3 | 7.7 | -2.1 | x
Cc1cc(C(=O)N/N=C/c2cc(Br)cc(Br)c2OC(=O)c2cccc(F)c2)n[nH]1 | 1.5 | -3.0 | 44.0* | 27.0 | -10.8 | -1.1 | 42.0
C/C(=N\NC(=O)Cc1cccs1)c1ccco1 | 3.0 | x | x | x | 5.5 | 0.6 | x
Cc1ccc(/C=C/C(=O)Nc2cccnc2)o1 | 0.6 | 1.9 | 1.6 | -0.5 | 8.4 | 14.0 | x
COc1ccc(C=O)cc1-c1cc(C(C)=O)c2n(c1=O)CCC2 | -1.4 | x | x | x | 7.7 | -3.5 | x
Oc1c(Cl)cc(Cl)cc1C=Nc1ccc2c(c1)OCCO2 | 1.9 | 3.6 | 48.1* | -3.3 | -0.7 | 3.5 | 31.7 | ATG4B conf=53.6*
O=C(NCc1ccc(C(=O)NC2CCCC2)cc1)c1cccc(Br)c1 | -6.8 | x | x | x | -6.5 | -0.6 | x
CC(C)c1ccc(NC2CCCN(C(=O)c3ccco3)C2)cc1 (centres undefined) | 1.3 | -2.0 | 53.7* | -0.1 | 7.2 | -1.2 | 52.7*
CCOC(=O)c1c(C)[nH]sc1=S | -8.8 | 1.7 | 4.5 | -0.8 | 1.4 | 8.8 | x
Cc1cc(C)c(OCC(=O)Nc2cccc(NC(=O)c3ccco3)c2)c(Br)c1 | -67.7 | 3.3 | 60.2* | -110.2 | -66.4 | 0.9 | 63.0*
Cc1cc(C(=O)OCCCN(C)C2CN(Cc3cn(Cc4ccccc4C(F)(F)F)nn3)S(=O)(=O)C2)no1 (centres undefined) | 8.8 | x | x | x | 5.8 | 3.1 | x
O=C(O)c1cccc(S(=O)(=O)Nc2ccc3[nH]c(=O)[nH]c3c2)c1 | 10.6 | -3.0 | 0.2 | 1.8 | -0.3 | 3.4 | x
O=C(NC1CCCCN(Cc2ccc(Cl)cc2)C1=O)c1ccc(F)c(F)c1 (centres undefined) | -7.3 | x | x | x | -6.0 | 3.0 | x
S=c1[nH]nc(-c2ccccc2)n1/N=C/c1ccc(Cl)cc1 | -2.6 | 0.2 | 4.1 | 2.5 | 4.8 | 21.6* | x
CN1CCc2c(sc3c2C(=O)NC(c2ccccc2)N3)C1 (centres undefined) | 4.7 | -9.1 | -9.4 | 8.8 | -14.4 | 9.4 | x
CCCCCN1CCCCC(NC(=O)C(C)(C)C)C1=O (centres undefined) | 1.4 | x | x | x | -1.5 | -1.8 | x
Nc1ccn([C@@H]2O[C@H](C(=O)N[C@H](Cc3ccccc3)C(=O)Nc3ccc4scnc4c3)[C@@H](O)[C@H]2O)c(=O)n1 | -5.7 | -4.9 | x | x | -2.1 | 21.2* | x
CCN1C(C(=O)c2ccccc2)=C(Nc2ccccc2C)c2ccccc2S1(=O)=O | -1.6 | -7.0 | 50.8* | -21.1 | -3.4 | 2.3 | 55.1*
O=C(NC1CCC1)c1ccc(C#Cc2cccc(F)c2)cn1 | -8.0 | x | x | x | 1.8 | 2.3 | x
CC(COc1ccc(F)cc1)CN1CCC(C(O)(c2ccccc2)c2ccccc2)CC1 (centres undefined) | 9.8 | x | x | x | -1.7 | -2.4 | x
Brc1ccc(CSc2nnc(SCc3ccccc3)s2)cc1 | 0.4 | x | x | x | -1.5 | 3.1 | x
Oc1ccc(C2C(c3ccccc3)=NN=C(c3ccccc3F)N2O)c(O)c1 (centres undefined) | -4.1 | -5.0 | 63.2* | 2.9 | 5.7 | 8.4 | 83.8*
Cc1ccc(-c2nc(-c3cccnc3)sc2CC(=O)Nc2ccc3nc(C)sc3c2)cc1 | -6.3 | -0.6 | 44.7* | -22.8 | -1.5 | 1.9 | 12.2
SMILES | mABHD4 FP | TCR CD3 inh | ATG4B inhibitor | HTRA1 inhibitor | SIAE primary | PRMT1 FP inh | PLA2 ctr | others
O=C(Nc1ccc(C(=O)c2ccc(C(=O)O)c(C(=O)O)c2)cc1)c1ccccc1 | -0.5 | 0.4 | 0.6 | 1.0 | 0.8 | -2.2 | x
Cc1cc(N2CCN(CC(C)(C)O)C[C@@H]2C)ccc1N1CCN(CC(C)(C)O)[C@H](C)C1 | -13.9 | -1.7 | x | x | 6.5 | -5.3 | x
O=C1CCCC2=C1C1(CCCCC1)N=C(Nc1nc3ccccc3s1)N2 | -2.8 | -4.9 | 55.1* | 3.7 | -1.2 | 2.3 | -13.7
COc1ccc(NC(=S)Nc2cc(C)[nH]n2)cc1Cl | 1.1 | 1.9 | 2.3 | -1.1 | -0.8 | 14.8 | x
O=C(O)c1cccc(S(=O)(=O)Nc2ccc3oc(=O)sc3c2)c1 | 17.7 | 3.6 | -3.9 | 7.7 | 0.3 | 85.3* | x
O=C(NCC1(N2CCOCC2)CCCCC1)c1ccc(S(=O)(=O)Nc2ccccc2F)cc1 | 6.0 | -4.6 | -0.5 | 3.9 | 3.6 | 1.9 | x
Fc1ccc(CSc2ncnc3scc(-c4ccccc4)c23)cc1 | -17.3 | -7.3 | -11.8 | -22.4 | -8.2 | 4.4 | x
O=C(Nc1ccccc1Cc1ccccc1)c1ccccc1NS(=O)(=O)c1ccc(Cl)s1 | -92.5 | 0.9 | 81.5* | -87.0 | -21.5 | 2.4 | 83.1*
COc1cc(NS(=O)(=O)c2ccc(NC(=S)NC(=O)/C=C/c3ccco3)cc2)ncn1 | 8.6 | 11.0 | 56.1* | -4.7 | -9.7 | 18.6 | 12.4 | ATG4B conf=46.5*
COc1cccc(Cn2cc(COC(=O)N3CCCC3)nn2)c1 | -6.5 | x | x | x | 1.6 | -1.2 | x
COc1ccc(/C=C2\CCC(C3CCCC3)C2=O)cc1Cn1cccn1 (centres undefined) | 5.0 | -5.8 | 67.6* | -43.4 | 4.4 | -1.5 | 65.3*
O=C(Nc1nnc(C(F)(F)F)s1)c1cccnc1 | 0.5 | 6.2 | -0.2 | -2.1 | -2.2 | 1.9 | x
CCOc1ccc(-n2c(SCc3ccc(C(=O)OC)o3)nc3c(c2=O)SCC3)cc1 | 11.8 | -0.9 | 59.8* | 3.3 | 2.8 | 2.5 | 77.5*
COc1cccc2c1[C@H](/C=C/c1ccccc1)[C@@H]([C@H](O)CO)OC2 | -4.2 | x | x | x | -1.6 | -4.6 | x
COc1ccc(-n2c(SCC(=O)Nc3ccc(OCc4ccccc4)cc3)nnc2-c2ccc(C)cc2)cc1 | -4.8 | x | x | x | -1.3 | -2.0 | x
O=C(c1cnn(C(=O)COc2ccc(Cl)cc2)c1)c1ccccc1O | 3.3 | 2.3 | 56.1* | -4.9 | -3.7 | 2.5 | 60.0*
S=C(NCc1ccccc1)NCC1COc2ccccc2O1 (centres undefined) | -10.7 | 9.3 | 52.8* | -7.1 | -3.0 | -3.4 | 61.1*
CC(C)c1ccc(N2C(=O)C(Cl)=C(N3CCOCC3)C2=O)cc1 | 4.3 | 13.6 | 0.5 | 2.1 | -3.7 | 1.0 | x
CCc1ccccc1NC(=S)NCCSc1ccc(Cl)cc1 | -18.6 | -5.8 | 65.9* | -33.5 | 0.5 | 3.5 | 80.0*

Screening results as filed in PubChem.
